Screens as filed in PubChem BioAssay.
MPTP block: inhibitors of mitochondrial permeability transition pore; isolated mouse mitochondria, Ca2+ swelling absorbance, 30 min; inhibition, % at 10 µM; 1.4% of 360,000 active; AID 602449;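 active means inhibition of 50% or more, scaled per plate between neutral and stimulator controls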;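 further: 0% = DMSO wells given calcium and 100% = 1 mM EGTA wells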
MIN6 prolif-1: induces beta-cell replication in MIN6 cells; 0.29% of 330,000 active; MIN6 cells proliferation, ATPlite luminescence, 48 h; cells starved in 0.2% serum; 100% = growth in 10% serum; proliferation, % at 10 µM; AID 2380;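 active means compounds whose signal lies at least 3.5 SD above the mean of all wells on their plate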;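 further: 0% = DMSO-treated cells in low-serum medium and 100% = 10% serum control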
Exocytosis inh: blocks lytic granule exocytosis; TALL-104 LAMP-1 surface exposure, flow cytometry; cells stimulated with thapsigargin and PMA; inhibition, % at 10 µM; 0.66% of 360,000 active; AID 651702;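 active means inhibition above about 55%, limit read from the data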
hiPSC survival: enhancers of human iPSC single-cell survival; hiPSC single-cell survival, ATPlite luminescence; 100% = ROCK inhibitor wells, 0% = DMSO; survival enhancement, % at 20 µM; 0.044% of 360,000 active; AID 602274; in the data active means survival enhancement above about 18%;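 further: cells exposed to compounds for 16 hours before the ATP read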
Apaf1 inhib: inhibitors of human Apaf-1 apoptosome; O14727; reconstituted apoptosome caspase-3 activity, DEVD-Rh110 fluorescence; inhibition, % at 20 µM; 0.71% of 330,000 active; AID 489030; active means inhibition of at least 40% at 20 µM;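 further: plate controls were DMSO wells for no effect and DEVD-CHO caspase inhibitor wells for full effect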
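Assay system: Apoptosome proteins | Medium: pH 7.5 Hepes buffer with CHAPS, BSA, DTT | Also added: Cytochrome c and DEVD-Rh110 substrate | Times: 30 min plus 50 min, RT | Detection: Rhodamine 110 fluorescence at Ex 480/Em 540 nm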
UBC13 inh: inhibitors of human UBC13 polyubiquitin chain formation. 0.47% of 330,000 active. P61088. AID 485273. inhibition, % at 20 µM. TR-FRET; in the data active means inhibition above about 45%, passing the limit was not always enough
Target sequence (P61088 whole entry, looked up): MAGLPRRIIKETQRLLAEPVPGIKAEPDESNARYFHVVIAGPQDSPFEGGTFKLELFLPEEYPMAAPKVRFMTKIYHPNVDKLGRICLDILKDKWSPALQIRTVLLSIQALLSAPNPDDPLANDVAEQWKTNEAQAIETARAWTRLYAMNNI
MIN6 prolif-2: confirmation of inducers of beta-cell replication in MIN6 cells | shares compounds with MIN6 prolif-1 | MIN6 beta-cell proliferation, ATPlite luminescence, 48 h; cells kept in 0.2% serum; scaled between 0.2% and 10% serum | proliferation increase, % at 50 µM | 920 tested, under 10 active;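 active means proliferation increase above 40% at any of the four tested concentrations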
The depositor's hits bear a star; · = no result given; ! = not confirmed by another sample. The list is not random: actives were taken first. Their share in the collection is about 3%.

SMILES	MPTP block	MIN6 prolif-1	Exocytosis inh	hiPSC survival	Apaf1 inhib	UBC13 inh	MIN6 prolif-2
Cc1ccccc1NC(=O)CSc1nnc(C)c2ccccc12	-0.8	5.8*	-3.4	0.1	3.0	11.7	3.5
COC(=O)C1=C(C)NC(C)=C([N+](=O)[O-])C1c1ccccc1C(F)(F)F (configuration not stated)	-0.7	14.1*!	4.9	-1.6	10.3	-6.1	-5.5
Cc1ccc(Nc2nc(C(=O)N3CCC(C(=O)NCCN4CCOCC4)CC3)cs2)cc1	-2.0	0.6	-0.7	0.1	4.9	5.0	·
CCC(C)NC(=O)C1CCC(CNS(=O)(=O)c2ccccc2)CC1 (configuration not stated)	0.8	-3.6	0.1	-0.4	4.4	2.7	·
CCn1cc(CN(C)S(=O)(=O)c2cccc([N+](=O)[O-])c2)cn1	-0.7	7.2*	-0.5	0.1	-0.9	1.3	-0.6
Cc1ccc(/C=N/NC(=O)CSc2nc3ccccc3s2)o1	0.2	0.0*	1.2	-0.7	3.1	1.8	2.2
CCc1nnc(NC(=O)COc2ccccc2[N+](=O)[O-])s1	0.4	4.6*	0.4	-0.2	-19.5	3.4	-0.7
C=CCNC(=O)c1ccccc1NC(=O)COc1ccccc1	2.1	8.4*	-1.3	-1.0	-7.6	2.8	1.0
C[N+](C)(CCOc1ccccc1)Cc1ccccc1	0.2	·	-2.1	1.2	·	·	·
C/C(=N\NC(=O)C1(C)CC1(Br)Br)c1cccc(NC(=O)c2ccc(C)o2)c1 (configuration not stated)	-0.4	4.8	0.0	-0.5	0.9	10.2	·
CCNS(=O)(=O)c1ccc(NC(=O)c2cccnc2)cc1	0.0	10.8*	-2.1	0.1	-17.6	1.1	-2.4
CCC(C)NC(=O)CCSc1ccc(C)cc1 (configuration not stated)	2.4	0.0*	2.5	1.9	-8.7	6.7	0.7
CC(=O)N1CCc2c(sc(NC(=O)Cc3ccccc3)c2C#N)C1	-1.5	-0.8	5.8	0.1	-2.9	2.5	·
Oc1cccc(/C=N/N2CCCCC2)c1O	0.3	-4.1	4.9	-0.5	7.7	-0.1	·
Cc1ccc2c(c1)c1c3n2CCN(C(=O)C2CC2)C3CCC1 (configuration not stated)	0.9	2.1	-1.0	1.6	23.1	5.8	·
CN1CCN(c2nnc(-c3ccccc3)c(-c3ccccc3)n2)CC1	2.3	1.0	0.4	0.2	-10.6	7.9	·
CC(C)CCNC(=O)COC(=O)/C=C/c1ccc2ccccc2n1	-2.3	7.2*	-2.6	1.8	-7.5	-4.1	-2.3
CC1CN(CCOc2cccc(Oc3ccccc3)c2)CC(C)O1 (configuration not stated)	1.1	1.3	16.4	0.4	5.3	1.2	·
C=CCNC(=O)c1onc(CSc2ccccc2CC)c1C(=O)O	0.6	12.0*	3.2	3.8	0.2	-7.3	-1.3
Nc1ncnc2c1ccn2[C@H]1CN(Cc2ccc(Cl)cc2)C[C@@H](CO)O1	0.3	·	-15.1	0.3	·	·	·
Cc1ccc2[nH]c3c(c2c1)CN(C(=O)CN1CCN(C(=O)c2ccco2)CC1)CC3	·	-1.6	·	·	19.4	-1.2	·
CC(=O)Nc1ccc(S(=O)(=O)NC(=O)C23CC4CC(CC(C4)C2)C3)cc1	-1.8	7.5*	-4.2	-3.2	0.2	0.7	-1.8
COC(=O)CSc1nnc(-c2ccco2)n1-c1ccc(C)cc1	-0.9	7.4*	-1.4	3.4	-6.6	4.4	1.7
C=CCOc1ccc(CNc2ccc3[nH]c(=O)[nH]c3c2)cc1OC	1.9	·	-1.6	-0.9	·	·	·
Cc1ccc(F)cc1NC(=O)Nc1cc(C(C)(C)C)nn1C	2.4	6.9*	-2.6	0.4	-7.4	8.5	-2.8
SMILES	MPTP block	MIN6 prolif-1	Exocytosis inh	hiPSC survival	Apaf1 inhib	UBC13 inh	MIN6 prolif-2
COc1ccc(C2=Nn3c(nnc3-c3ccncc3)SC2)cc1OC	-0.9	8.6*	0.8	-2.0	10.8	0.0	5.6
COc1cc(/C=C/C(=O)O)ccc1O	-1.3	0.3	-4.8	-0.6	-0.3	-3.5	·
CCCn1c(N)c(C(=O)COC(=O)/C=C/c2ccc(OC(F)F)c(OC)c2)c(=O)[nH]c1=O	-1.7	7.4*	2.6	3.0	-8.4	13.5	-1.4
CCOC(=O)C1CCN(C(=O)Cn2nc(C)n3cccc3c2=O)CC1	0.4	-3.9	-0.3	0.7	3.1	-8.1	·
N#Cc1c(N)n[nH]c1Cc1cccc2ccccc12	-0.5	-1.1	4.4	-1.3	2.6	6.0	·
CN1C(=O)N(C)c2ccc(Br)c3cccc1c23	-0.1	8.6*	7.5	-0.2	13.7	-20.9	1.4
COc1ccccc1NC(=O)NNC(=O)c1ccc2ccccc2c1O	1.1	-0.3	-0.8	3.0	1.5	8.5	·
CN(c1ccc(C(=O)Nc2cccnc2)cc1)S(=O)(=O)c1ccccc1	0.3	0.0*	13.5	2.1	8.0	7.7	2.1
CCc1cc(=O)oc2cc(OCC(=O)N3CCC[C@H]3C(=O)O)ccc12	-0.6	-0.8	9.9	1.6	-6.9	1.7	·
COc1ccccc1N1CCN(C(=O)C(=O)c2c[nH]c3ccccc23)CC1	0.6	-1.8	-1.6	0.9	5.5	-2.5	·
Cc1cccn2c(=O)c(C(=O)NC3CC(C)CC(C)(C)C3)c(O)nc12 (configuration not stated)	3.4	-5.8	2.7	-0.4	6.7	-10.0	·
CCOC(=O)C1=C(COC(=O)c2sccc2C)NC(=O)NC1C (configuration not stated)	-0.8	11.4*	-1.9	1.6	-6.3	5.1	3.7
O=C(CNC(=O)c1ccccc1Cl)Nc1ccc(F)cc1	-0.5	7.0*	-15.2	1.5	1.1	0.7	-0.7
Clc1ccccc1N1CCN(c2ncnc3nc[nH]c23)CC1	-1.7	13.1*	0.5	0.5	10.6	4.2	0.7
CCC(C)Sc1nc2c(cnn2-c2ccc(C)cc2)c(=O)[nH]1 (configuration not stated)	0.7	9.6*	-1.9	-3.1	-2.2	-20.1	8.0
CCSc1nnc(NC(=O)c2cccc(S(=O)(=O)N(C)c3ccccc3)c2)s1	42.6	3.1	-1.5	0.4	-17.1	-8.1	·
COc1ccc(NS(=O)(=O)c2cccc(C(=O)N3CCCC3)c2)cc1	-0.3	-0.4	0.6	0.0	14.8	0.9	·
N#CC(C#N)=C1C=CC=CN1/C(=C\c1ccccc1)C(=O)c1cccs1	-1.2	-5.9	5.9	-2.5	-5.6	0.6	·
COc1cc2c(cc1OC)C(COc1ccccc1OC)N(C(=O)c1ccco1)CC2 (configuration not stated)	2.2	8.8*	-4.3	0.6	-2.1	17.0	0.2
COc1cc(/C=N/NC(=O)CN(Cc2ccccc2)S(=O)(=O)c2ccc3c(c2)OCCO3)ccc1O	-18.4	0.0*	-0.1	0.3	8.1	3.1	-4.8
COc1cccc(NC(=O)CN(C)C(=O)c2cc3c(s2)CCCCC3)c1	-1.2	-4.5	-0.6	-0.1	5.4	-9.4	·
